Drawing on ChEMBL document CHEMBL1155689, “Evaluation of the total peroxyl radical-scavenging capacity of flavonoids: structure-activity relationships” (J Nat Prod, 2000), this text covers Activity for 6 compounds.

Each structure is given as a SMILES string.

Series [1] in a line: Antioxidant scavenging activity against 2,2'-azobis-amidinopropane-induced peroxyl radicals assessed as total oxyradical scavenging capacity relative to Trolox. It counts as physicochemical. In outline: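 Uses the same ABAP/KMBA ethylene-GC assay: 39 °C, 0.1 mM KMBA, 10 mM ABAP, pH 7.4 phosphate, 60-min time course. TOSC comes from the areas under the kinetic curves, and rTOSC from the slope of TOSC against concentration. Comparative TOSC (cTOSC) expresses each rTOSC relative to the Trolox benchmark.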

Series [2] in a line: Antioxidant scavenging activity against 2,2'-azobis-amidinopropane-induced peroxyl radicals assessed as total oxyradical scavenging capacity. Also noted: unit not given here. It is filed as physicochemical. The method in brief: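 Peroxyl radicals from thermal homolysis of ABAP at 39 °C, with 0.1 mM KMBA and 10 mM ABAP (final) in 100 mM potassium phosphate, pH 7.4. Ethylene in the headspace was measured by GC at 12-min intervals over 60 min. TOSC = 100 − (∫sample/∫control area × 100). rTOSC is the slope of the TOSC vs concentration regression within the linear range.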

Regarding `O=c1c(O)c(-c2ccc(O)c(O)c2)oc2cc(O)cc(O)c12` [QUERCETIN], the Activity in series [1] was 7.17; in series [2], 40.32. `COc1cc(-c2cc(=O)c3c(O)c(O)c(OC)c(OC)c3o2)ccc1O`: the Activity in series [1] stood at 1.52; in series [2], 8.53. In the case of `Cc1c(C)c2c(c(C)c1O)CCC(C)(C(=O)O)O2` (stereo unspecified) [TROLOX], the Activity in series [2] was found to be 5.62. With `C[C@@H]1O[C@@H](OC[C@H]2O[C@@H](Oc3c(-c4ccc(O)c(O)c4)oc4cc(O)cc(O)c4c3=O)[C@H](O)[C@@H](O)[C@@H]2O)[C@H](O)[C@H](O)[C@H]1O` [RUTIN], the Activity is 5.15 in series [1] and 28.96 in series [2].

Regarding `COc1ccc(-c2oc3cc(OC)c(OC)c(O)c3c(=O)c2OC)cc1OC` [ARTEMETIN], the results for the Activity in series [1] and in series [2] were 0.28 and 1.55, respectively. The like results for `COc1cc(-c2cc(=O)c3c(O)c(OC)c(OC)c(OC)c3o2)ccc1O` were, in that order, 0.81 and 4.53.
